Reference: ChEMBL document CHEMBL3593234, “Lanostane Triterpenes from the Tibetan Medicinal Mushroom Ganoderma leucocontextum and Their Inhibitory Effects on HMG-CoA Reductase and α-Glucosidase” (J Nat Prod, 2015)

Legend:
[1] = molecular target: T1, 3-hydroxy-3-methylglutaryl-coenzyme A reductase (Sus scrofa, UniProt Q1W675); test: Inhibition of pig liver microsomes HMG-CoA reductase incubated for 5 mins in using HMG-CoA and NADPH by colorimetric method
T1 sequence (Q1W675 whole entry): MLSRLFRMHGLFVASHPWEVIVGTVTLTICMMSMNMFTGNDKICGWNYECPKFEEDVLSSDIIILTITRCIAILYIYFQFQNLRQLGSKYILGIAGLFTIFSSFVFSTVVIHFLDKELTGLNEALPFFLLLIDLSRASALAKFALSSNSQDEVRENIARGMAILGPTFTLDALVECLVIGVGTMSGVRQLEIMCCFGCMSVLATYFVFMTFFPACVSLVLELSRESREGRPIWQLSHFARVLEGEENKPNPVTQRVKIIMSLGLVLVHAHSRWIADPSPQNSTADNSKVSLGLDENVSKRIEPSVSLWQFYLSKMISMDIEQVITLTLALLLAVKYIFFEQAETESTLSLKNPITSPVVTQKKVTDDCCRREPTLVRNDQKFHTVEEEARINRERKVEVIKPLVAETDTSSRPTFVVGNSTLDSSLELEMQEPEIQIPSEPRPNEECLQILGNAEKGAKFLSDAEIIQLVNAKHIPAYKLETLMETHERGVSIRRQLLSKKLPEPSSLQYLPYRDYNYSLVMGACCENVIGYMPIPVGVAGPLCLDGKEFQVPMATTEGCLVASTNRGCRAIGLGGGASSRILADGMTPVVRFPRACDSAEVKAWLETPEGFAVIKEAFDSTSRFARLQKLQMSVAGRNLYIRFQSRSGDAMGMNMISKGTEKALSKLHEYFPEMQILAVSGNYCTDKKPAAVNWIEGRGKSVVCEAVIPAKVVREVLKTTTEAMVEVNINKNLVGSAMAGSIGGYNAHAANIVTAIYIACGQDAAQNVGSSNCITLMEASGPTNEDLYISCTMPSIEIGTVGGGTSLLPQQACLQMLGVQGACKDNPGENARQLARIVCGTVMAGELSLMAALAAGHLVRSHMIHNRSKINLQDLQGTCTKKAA
How it was run: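 Pig liver microsomal HMG-CoA reductase at about 4 U/mL final, with compound at 2.5–80 μM final and 200 μM HMG-CoA. Buffer was 0.1 mol/L potassium phosphate pH 7.0 with EDTA, dithiothreitol and BSA. After 5 min at 37 °C, 100 μM NADPH was added for 15 min at 37 °C. Absorbance was read at 340 nm, with percent inhibition from blank-corrected OD.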

[2] = Inhibition of Baker's yeast alpha-glucosidase; parameters: species or system Saccharomyces cerevisiae
How it was run: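 Baker's yeast α-glucosidase assay read by absorbance at 405 nm. Control wells got phosphate buffer instead of compound, and blanks got buffer instead of enzyme. Percent inhibition was calculated from blank-corrected OD of test versus control wells.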

K562 = test: Cytotoxicity against human K562 cells by MTT method; assay type: functional, cell-based
PC-3 = test: Cytotoxicity against human PC3 cells by MTT method; assay type: functional, cell-based

Row | SMILES | IC50 [1] [µM] | IC50 [2] [µM] | IC50 (K562; Homo sapiens, K562) [µM] | IC50 (PC-3; Homo sapiens, PC-3) [µM] | IC50 (K562; k562) [µM] | IC50 (PC-3; pc-3) [µM]
1 | C/C(=C\CC[C@@H](C)[C@H]1CC(=O)[C@@]2(C)C3=C(C(=O)[C@H](O)[C@]12C)[C@@]1(C)CCC(=O)[C@@](C)(CO)[C@@H]1C[C@@H]3O)C(=O)O | > 100 | 12.7 | > 200 | > 200 | – | –
2 | C/C(=C\CC[C@@H](C)[C@H]1CC[C@@]2(C)C3=CC[C@H]4C(C)(C)[C@@H](O)CC[C@]4(C)C3=CC[C@]12C)C(=O)O [GANODERIC ACID Y] | 8.6 | > 50 | 17.5 | 180 | – | –
3 | C/C(=C/CC[C@@H](C)[C@H]1CC[C@@]2(C)C3=C(CC[C@]12C)[C@@]1(C)CCC(=O)C(C)(C)[C@@H]1CC3=O)C(=O)O (stereo in doubt; 21) [GANODERIC ACID DM] | 56.1 | – | – | – | 55.4 | 149
4 | CC(=O)O[C@H]1C(=O)C2=C([C@@H](O)C[C@H]3[C@](C)(COC(=O)C[C@@](C)(O)CC(=O)O)C(=O)CC[C@]23C)[C@]2(C)C(=O)C[C@H]([C@H](C)CC/C=C(\C)C(=O)O)[C@@]12C | 26.4 | > 50 | 12.3 | 110 | – | –
5 | CC(=O)O[C@H]1C(=O)C2=C([C@@H](O)C[C@H]3[C@](C)(CO)C(=O)CC[C@]23C)[C@]2(C)CC[C@H]([C@H](C)CC/C=C(\C)C(=O)O)[C@@]12C | 26.6 | > 50 | > 200 | > 200 | – | –
6 | C/C(=C/CC[C@@H](C)[C@H]1CC[C@@]2(C)C3=C(C(O)C[C@]12C)[C@@]1(C)CCC(=O)C(C)(C)[C@@H]1CC3=O)C(=O)O (some centres not stated) | > 100 | > 50 | > 200 | > 200 | – | –
7 | C/C(=C\CC[C@@H](C)[C@H]1CC[C@@]2(C)C3=C(CC[C@]12C)[C@@]1(C)CCC(=O)C(C)(C)[C@@H]1CC3=O)CO [GANODERONE A] | > 100 | 13.7 | 27.7 | 28.5 | – | –
8 | C[C@H](CCC=C(CO)CO)[C@H]1CC[C@@]2(C)C3=C(C(=O)C[C@]12C)[C@@]1(C)CCC(=O)C(C)(C)[C@@H]1CC3=O | 32.9 | > 50 | 115 | 24.2 | – | –
9 | CC(=O)O[C@H]1C(=O)C2=C(C(=O)C[C@H]3[C@](C)(CO)C(=O)CC[C@]23C)[C@]2(C)C(=O)C[C@H]([C@H](C)CC/C=C(\C)C(=O)O)[C@@]12C | 20.5 | > 50 | 18.2 | > 200 | – | –
10 | C[C@H](CCC=C(CO)CO)[C@H]1C[C@@H](O)[C@@]2(C)C3=CC[C@H]4C(C)(C)C(=O)CC[C@]4(C)C3=CC[C@]12C | > 100 | > 50 | 76.6 | 103 | – | –
11 | C[C@H](CCC=C(CO)CO)[C@H]1CC[C@@]2(C)C3=CC[C@H]4C(C)(C)C(=O)CC[C@]4(C)C3=CC[C@]12C [GANODERIOL F] | > 100 | > 50 | 54.9 | 79.5 | – | –
12 | CC(=O)O[C@H]1C(=O)[C@@]2(C)[C@H]([C@H](OC(=O)c3ccccc3)[C@]3(O)C[C@H](OC(=O)[C@H](O)[C@@H](NC(=O)c4ccccc4)c4ccccc4)C(C)=C1C3(C)C)[C@]1(OC(C)=O)CO[C@@H]1C[C@@H]2O [PACLITAXEL] | – | – | 0.9 | – | – | –
13 | CC(C)c1c(C(=O)Nc2ccccc2)c(-c2ccccc2)c(-c2ccc(F)cc2)n1CC[C@@H](O)C[C@@H](O)CC(=O)O [ATORVASTATIN] | 32.1 | – | – | – | – | –
14 | COc1cccc2c1C(=O)c1c(O)c3c(c(O)c1C2=O)C[C@@](O)(C(=O)CO)C[C@@H]3O[C@H]1C[C@H](N)[C@H](O)[C@H](C)O1 [DOXORUBICIN] | – | – | – | 2 | – | –
15 | C[C@H]1O[C@H](O[C@H]2[C@H](O)[C@@H](O)[C@@H](O[C@H]3[C@H](O)[C@@H](O)C(O)O[C@@H]3CO)O[C@@H]2CO)[C@H](O)[C@@H](O)[C@@H]1N[C@H]1C=C(CO)[C@@H](O)[C@H](O)[C@H]1O (some centres not stated) [ACARBOSE] | – | 273 | – | – | – | –
